From PMC6828556 (Biochemical pharmacology, 2017)

Key:
human 17β-HSD2 = molecular target: T1, human 17β-HSD2 (Homo sapiens, UniProt P37059); assay: 17β-HSD2 activity in lysates of transiently transfected HEK-293 cells; format: biochemical; settings: HEK-293 lysates, 200 nM estradiol; data not shown
T1 sequence (P37059 1-387): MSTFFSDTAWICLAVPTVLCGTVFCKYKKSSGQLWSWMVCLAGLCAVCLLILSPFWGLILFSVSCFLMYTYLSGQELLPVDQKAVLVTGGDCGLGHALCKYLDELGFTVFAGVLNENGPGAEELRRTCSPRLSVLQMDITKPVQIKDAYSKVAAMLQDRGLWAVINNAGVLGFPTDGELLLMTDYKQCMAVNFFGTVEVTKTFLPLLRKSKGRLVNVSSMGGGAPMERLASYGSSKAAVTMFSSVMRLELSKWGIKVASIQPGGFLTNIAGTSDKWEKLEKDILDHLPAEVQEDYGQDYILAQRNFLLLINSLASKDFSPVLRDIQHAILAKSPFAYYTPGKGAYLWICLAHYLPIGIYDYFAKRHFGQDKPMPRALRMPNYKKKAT
How it was run: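 Lysates of HEK-293 cells transiently expressing human 17β-HSD2 were incubated for 10 min at 37°C with 200 nM estradiol (containing 50 nCi [2,4,6,7-3H]-estradiol), 500 μM NAD+ and test compound or DMSO vehicle. Steroids were separated by TLC, with conversion quantified by scintillation counting. Results were normalized to the vehicle control. Data are mean ± SD from at least three independent experiments.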

[1] = first trimester exposure, 229 women, 50-800 mg daily, prospective cohort; cited from earlier work
11β-HSD2 [2] = molecular target: T2, 11β-HSD2 (Homo sapiens, UniProt P80365); assay: 11β-HSD2 activity in lysates of HEK-293 cells stably expressing human 11β-HSD2; format: biochemical
T2 sequence (P80365 1-405): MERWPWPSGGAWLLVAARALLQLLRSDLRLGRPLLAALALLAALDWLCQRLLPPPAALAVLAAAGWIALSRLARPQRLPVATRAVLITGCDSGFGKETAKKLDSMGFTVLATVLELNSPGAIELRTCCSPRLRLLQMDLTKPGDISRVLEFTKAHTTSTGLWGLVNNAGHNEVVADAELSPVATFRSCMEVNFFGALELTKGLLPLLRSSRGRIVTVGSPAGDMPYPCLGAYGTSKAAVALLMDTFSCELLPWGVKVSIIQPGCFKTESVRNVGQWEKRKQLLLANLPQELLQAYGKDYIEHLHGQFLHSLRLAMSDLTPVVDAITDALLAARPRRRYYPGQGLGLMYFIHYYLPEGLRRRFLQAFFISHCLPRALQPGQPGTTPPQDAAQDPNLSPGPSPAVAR
How it was run: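 Reactions were stopped with excess unlabeled cortisone/cortisol, giving about 20–25% conversion. Products were separated by TLC (chloroform:methanol 9:1) and counted by scintillation. Activity was normalized to vehicle; mean ± SD, ≥3 independent experiments.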

human 17β-HSD1 = molecular target: T3, human 17β-HSD1 (Homo sapiens, UniProt P14061); assay: 17β-HSD1 activity in lysates of transiently transfected HEK-293 cells; format: biochemical; settings: HEK-293 lysates, 200 nM estrone; data not shown
T3 sequence (P14061 1-328): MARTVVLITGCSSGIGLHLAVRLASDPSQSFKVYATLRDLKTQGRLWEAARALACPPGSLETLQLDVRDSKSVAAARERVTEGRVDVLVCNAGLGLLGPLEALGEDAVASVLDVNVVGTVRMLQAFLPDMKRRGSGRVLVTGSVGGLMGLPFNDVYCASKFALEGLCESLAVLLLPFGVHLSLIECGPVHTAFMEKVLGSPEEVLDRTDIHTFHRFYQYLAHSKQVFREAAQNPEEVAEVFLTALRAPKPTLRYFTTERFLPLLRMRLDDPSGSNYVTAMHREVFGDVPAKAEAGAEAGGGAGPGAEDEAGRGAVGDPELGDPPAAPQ
How it was run: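 Lysates of HEK-293 cells transiently expressing human 17β-HSD1 were incubated for 10 min at 37°C with 200 nM estrone (containing 50 nCi [2,4,6,7-3H]-estrone), 500 μM NADPH and test compound or DMSO vehicle. Steroids were separated by TLC, and substrate conversion was measured by scintillation counting. Activity was normalized to the vehicle control. Data are mean ± SD from at least three independent experiments.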

human 11β-HSD1 = human 11β-HSD1 (Homo sapiens, UniProt P28845); format: biochemical; settings: HEK-293 lysates, recombinant human enzyme
How it was run: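 Lysates of HEK-293 cells stably co-expressing human 11β-HSD1 and H6PDH (HHH7 clone) were incubated 10 min at 37°C with 200 nM radiolabeled cortisone, 500 μM NADPH and test compound or DMSO vehicle (max 0.1%). Reactions were stopped with excess unlabeled cortisone/cortisol, giving about 20–25% conversion. Steroids were separated by TLC (chloroform:methanol 9:1) and counted by scintillation. Activity was normalized to vehicle; mean ± SD, ≥3 independent experiments. IC50 was skipped when residual activity at 20 μM exceeded 40%.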

11β-HSD2 [3] = molecular target: T2, 11β-HSD2; assay: 11β-HSD2 activity in intact MCF-7 cells; format: cell-based
How it was run: (§1)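 Cells were grown in DMEM with 10% FBS (SW-620 passages 11–15, MCF-7 passages 19–27) and seeded at 100 000 (SW-620) or 50 000 (MCF-7) per well. After 24 h, medium was replaced by steroid- and serum-free DMEM with vehicle or inhibitor plus radiolabeled cortisol (10 nCi; 50 nM final). Incubation was at 37°C for 4 h (SW-620) or 5 h (MCF-7). Conversion was read by TLC and scintillation counting.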

[4] = cited from earlier work
11β-HSD2 [5] = molecular target: T2, 11β-HSD2; format: biochemical; settings: preincubation 0, 5, 20 min at 4°C or 10 min followed by dilution
How it was run: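 Lysates of HEK-293 cells expressing human 11β-HSD2 were preincubated with test compound for 0, 5 or 20 min at 4°C before activity measurement. Alternatively, lysates were preincubated 10 min with compound, then diluted 1:2 or 1:4 before measuring 11β-HSD2 activity (radiolabeled cortisol, NAD+, TLC/scintillation). Data were normalized to DMSO control; mean ± SD, ≥3 independent experiments.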

11β-HSD2 [6] = molecular target: T2, 11β-HSD2; assay: 11β-HSD2 activity in intact SW-620 cells; format: cell-based
How it was run: as §1

Sequence of human 11β-HSD1 (P28845 whole entry): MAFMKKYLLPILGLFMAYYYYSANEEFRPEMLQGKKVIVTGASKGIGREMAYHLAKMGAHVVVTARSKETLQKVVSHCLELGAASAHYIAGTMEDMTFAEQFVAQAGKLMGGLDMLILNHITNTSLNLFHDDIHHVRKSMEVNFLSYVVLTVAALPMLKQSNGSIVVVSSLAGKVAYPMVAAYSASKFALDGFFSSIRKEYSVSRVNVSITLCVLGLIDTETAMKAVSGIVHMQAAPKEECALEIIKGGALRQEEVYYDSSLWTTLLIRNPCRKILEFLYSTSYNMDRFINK

SMILES: CCC(C)n1ncn(-c2ccc(N3CCN(c4ccc(OCC5COC(Cn6cncn6)(c6ccc(Cl)cc6Cl)O5)cc4)CC3)cc2)c1=O (stereo not drawn) [itraconazole]
- inhibition of 17β-HSD2 activity (human 17β-HSD2): None of the compounds inhibited 17β-HSD1 or 17β-HSD2 activity
- rate of malformations compared to the control [1]: no difference
- IC50 (11β-HSD2 [2]): 139 ± 14 nM
- IC25 for 11β-HSD2 (11β-HSD2 [2]; as determined in HEK-293 cell lysates): 78 nM
- inhibition of 17β-HSD1 activity (human 17β-HSD1): None of the compounds inhibited 17β-HSD1 or 17β-HSD2 activity
- activity against 11β-HSD1 (in words) (human 11β-HSD1): inactivity towards 11β-HSD1
- IC50 (11β-HSD2 [3]): 1190 ± 240 nM
- concentration in fat tissue relative to plasma ([4]; fat tissue): approximately 17 fold
- duration of treatment needed to reach plasma steady-state levels ([4]; human plasma): 15 days
- concentration in lung, liver, muscle and kidney relative to plasma ([4]; lung, liver, muscle and kidney): 2-3 fold
- irreversible 11β-HSD2 inhibition (11β-HSD2 [5]): excluded
- IC50 (11β-HSD2 [6]): 1070 ± 290 nM
